Test results taken from ChEMBL document CHEMBL1152439, “Calcitriol derivatives with two different side chains at C-20. V. Potent inhibitors of mammary carcinogenesis and inducers of leukemia differentiation” (J Med Chem, 2009).
The source made the active and inactive calls. The calls are words filed in the database; no cut-off is given here.

Tests used:
[1] = test system: NB-4; assay: Induction of cell differentiation in human NB4 cells assessed as induction of induction of cell surface marker CD14 expression at 1 nM after 48 hrs; type: functional, cell-based
Procedure, shortened: (§1)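 NB4 human promyelocytic leukemia cells kept in log-phase suspension in RPMI 1640 with 10% […] iron-supplemented bovine calf serum, 37 °C, 5% CO₂. Exposed to compounds at 1 nM for 48 h; 1 × 10⁶ cells washed twice in PBS, then labelled with MY4-RD1 and Mo1-FITC antibodies to measure surface CD14 and CD11b expression.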

[2] = test system: NB-4; assay: Induction of cell differentiation in human NB4 cells assessed as induction of induction of cell surface marker CD11b expression at 1 nM after 48 hrs; type: functional, cell-based; procedure, shortened: as §1
[3] = Antiproliferative activity against human MCF10CA1a after 3 days by [3H]thymidine uptake assay; type: functional

SMILES: C=C1/C(=C\C=C2/CCC[C@]3(C)[C@@H]([C@H](CC#CC(O)(C(F)(F)F)C(F)(F)F)CCCC(C)(C)O)CC[C@@H]23)C[C@@H](O)C[C@@H]1O
- Activity ([1]; tested as the 2H-labelled form): Active
- Activity ([2]; tested as the 2H-labelled form): Active

SMILES: [2H]C([2H])([2H])C(O)(CCC[C@@H](CC#CC(O)(C(F)(F)F)C(F)(F)F)[C@H]1CC[C@H]2/C(=C/C=C3C[C@@H](O)C[C@H](O)C3)CCC[C@]12C)C([2H])([2H])[2H]
- IC50 [3]: 120 pM

SMILES: [2H]C([2H])([2H])C(O)(CCC[C@@H](CC#CC(O)(C(F)(F)F)C(F)(F)F)[C@H]1CC[C@H]2/C(=C/C=C3/C[C@@H](O)C[C@H](O)C3=C)CCC[C@]12C)C([2H])([2H])[2H]
- IC50 [3]: 62 pM

SMILES: C=C1/C(=C\C=C2/CCC[C@]3(C)[C@@H]([C@@H](CC#CC(O)(C(F)(F)F)C(F)(F)F)CCCC(C)(C)O)CC[C@@H]23)C[C@@H](O)C[C@@H]1F
- Activity ([1]; tested as the 2H-labelled form): Active
- Activity ([2]; tested as the 2H-labelled form): Active

SMILES: [2H]C([2H])([2H])C(O)(CCC[C@@H](CC#CC(O)(C(F)(F)F)C(F)(F)F)[C@H]1CC[C@H]2/C(=C/C=C3/C[C@@H](O)C[C@H](F)C3=C)CCC[C@]12C)C([2H])([2H])[2H]
- IC50 [3]: 560 pM

SMILES: [2H]C([2H])([2H])C(O)(CCC[C@H](C/C=C\C(O)(C(F)(F)F)C(F)(F)F)[C@H]1CC[C@H]2/C(=C/C=C3/C[C@@H](O)C[C@H](F)C3=C)CCC[C@]12C)C([2H])([2H])[2H]
- IC50 [3]: 6900 pM

SMILES: C=C1/C(=C\C=C2/CCC[C@]3(C)[C@@H]([C@H](C/C=C\C(O)(C(F)(F)F)C(F)(F)F)CCCC(C)(C)O)CC[C@@H]23)C[C@@H](O)C[C@@H]1O
- Activity ([1]; tested as the 2H-labelled form): Active
- Activity ([2]; tested as the 2H-labelled form): Active

SMILES: [2H]C([2H])([2H])C(O)(CCC[C@H](CC#CC(O)(C(F)(F)F)C(F)(F)F)[C@H]1CC[C@H]2/C(=C/C=C3/C[C@@H](O)C[C@H](O)C3=C)CCC[C@]12C)C([2H])([2H])[2H]
- IC50 [3]: 53 pM

SMILES: [2H]C([2H])([2H])C(O)(CCC[C@@H](C/C=C\C(O)(C(F)(F)F)C(F)(F)F)[C@H]1CC[C@H]2/C(=C/C=C3/C[C@@H](O)C[C@H](F)C3=C)CCC[C@]12C)C([2H])([2H])[2H]
- IC50 [3]: > 10000 pM

SMILES: CC(C)(O)CCC[C@H](C/C=C\C(O)(C(F)(F)F)C(F)(F)F)[C@H]1CC[C@H]2/C(=C/C=C3C[C@@H](O)C[C@H](O)C3)CCC[C@]12C
- Activity ([1]; tested as the 2H-labelled form): Active
- Activity ([2]; tested as the 2H-labelled form): Active

SMILES: C=C1/C(=C\C=C2/CCC[C@]3(C)[C@@H]([C@H](C/C=C\C(O)(C(F)(F)F)C(F)(F)F)CCCC(C)(C)O)CC[C@@H]23)C[C@@H](O)C[C@@H]1F
- Activity ([1]; tested as the 2H-labelled form): Active
- Activity ([2]; tested as the 2H-labelled form): Active

SMILES: C=C1/C(=C\C=C2/CCC[C@]3(C)[C@@H]([C@@H](CC#CC(O)(C(F)(F)F)C(F)(F)F)CCCC(C)(C)O)CC[C@@H]23)C[C@@H](O)C[C@@H]1O
- Activity ([1]; tested as the 2H-labelled form): Active
- Activity ([2]; tested as the 2H-labelled form): Active

SMILES: CC(C)(O)CCC[C@@H](CC#CC(O)(C(F)(F)F)C(F)(F)F)[C@H]1CC[C@H]2/C(=C/C=C3C[C@@H](O)C[C@H](O)C3)CCC[C@]12C
- Activity ([1]; tested as the 2H-labelled form): Active
- Activity ([2]; tested as the 2H-labelled form): Active

SMILES: [2H]C([2H])([2H])C(O)(CCC[C@H](CC#CC(O)(C(F)(F)F)C(F)(F)F)[C@H]1CC[C@H]2/C(=C/C=C3C[C@@H](O)C[C@H](O)C3)CCC[C@]12C)C([2H])([2H])[2H]
- IC50 [3]: 190 pM

SMILES: [2H]C([2H])([2H])C(O)(CCC[C@H](C/C=C\C(O)(C(F)(F)F)C(F)(F)F)[C@H]1CC[C@H]2/C(=C/C=C3C[C@@H](O)C[C@H](O)C3)CCC[C@]12C)C([2H])([2H])[2H]
- IC50 [3]: 430 pM

SMILES: CC(C)(O)CCC[C@@H](C/C=C\C(O)(C(F)(F)F)C(F)(F)F)[C@H]1CC[C@H]2/C(=C/C=C3C[C@@H](O)C[C@H](O)C3)CCC[C@]12C
- Activity ([1]; tested as the 2H-labelled form): Active
- Activity ([2]; tested as the 2H-labelled form): Active

SMILES: C=C1/C(=C\C=C2/CCC[C@]3(C)[C@@H]([C@H](C)CCCC(C)(C)O)CC[C@@H]23)C[C@@H](O)C[C@@H]1O
- Activity [1]: Active
- Activity [2]: Active

SMILES: C=C1/C(=C\C=C2/CCC[C@]3(C)[C@@H]([C@@H](C/C=C\C(O)(C(F)(F)F)C(F)(F)F)CCCC(C)(C)O)CC[C@@H]23)C[C@@H](O)C[C@@H]1F
- Activity ([1]; tested as the 2H-labelled form): Active
- Activity ([2]; tested as the 2H-labelled form): Active

SMILES: [2H]C([2H])([2H])C(O)(CCC[C@H](CC#CC(O)(C(F)(F)F)C(F)(F)F)[C@H]1CC[C@H]2/C(=C/C=C3/C[C@@H](O)C[C@H](F)C3=C)CCC[C@]12C)C([2H])([2H])[2H]
- IC50 [3]: 1600 pM

SMILES: [2H]C([2H])([2H])C(O)(CCC[C@@H](C/C=C\C(O)(C(F)(F)F)C(F)(F)F)[C@H]1CC[C@H]2/C(=C/C=C3C[C@@H](O)C[C@H](O)C3)CCC[C@]12C)C([2H])([2H])[2H]
- IC50 [3]: 3200 pM

SMILES: CC(C)(O)CCC[C@H](CC#CC(O)(C(F)(F)F)C(F)(F)F)[C@H]1CC[C@H]2/C(=C/C=C3C[C@@H](O)C[C@H](O)C3)CCC[C@]12C
- Activity ([1]; tested as the 2H-labelled form): Active
- Activity ([2]; tested as the 2H-labelled form): Active

SMILES: C=C1/C(=C\C=C2/CCC[C@]3(C)[C@@H]([C@H](CC#CC(O)(C(F)(F)F)C(F)(F)F)CCCC(C)(C)O)CC[C@@H]23)C[C@@H](O)C[C@@H]1F
- Activity ([1]; tested as the 2H-labelled form): Active
- Activity ([2]; tested as the 2H-labelled form): Active

SMILES: [2H]C([2H])([2H])C(O)(CCC[C@H](C/C=C\C(O)(C(F)(F)F)C(F)(F)F)[C@H]1CC[C@H]2/C(=C/C=C3/C[C@@H](O)C[C@H](O)C3=C)CCC[C@]12C)C([2H])([2H])[2H]
- IC50 [3]: 560 pM

SMILES: C=C1/C(=C\C=C2/CCC[C@]3(C)[C@@H]([C@@H](C/C=C\C(O)(C(F)(F)F)C(F)(F)F)CCCC(C)(C)O)CC[C@@H]23)C[C@@H](O)C[C@@H]1O
- Activity ([1]; tested as the 2H-labelled form): Active
- Activity ([2]; tested as the 2H-labelled form): Active

SMILES: [2H]C([2H])([2H])C(O)(CCC[C@@H](C/C=C\C(O)(C(F)(F)F)C(F)(F)F)[C@H]1CC[C@H]2/C(=C/C=C3/C[C@@H](O)C[C@H](O)C3=C)CCC[C@]12C)C([2H])([2H])[2H]
- IC50 [3]: 1600 pM
